Data as given in ChEMBL document CHEMBL1125590, “Purine and 1-deazapurine ribonucleosides and deoxyribonucleosides: synthesis and biological activity” (J Med Chem, 1991).

Experiments:
L1210 = test: Compound was tested for its antitumor activity to inhibit 50% of tumor cell growth in mouse leukemia L1210 cell lines.; assay type: functional; details: read-out: ID50 (the source's name)
Method in brief: (§1)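 L1210 and P388 murine leukemia cells were kept in RPMI 1640 with 10% fetal calf serum, penicillin and streptomycin, plus 1 mM β-mercaptoethanol added at 1% (L1210) or 2% (P388). Stocks were 1 mg/mL in 5% DMSO, diluted in water (0.5% DMSO at the top dose). Cells were plated at 3×10^4/mL and treated immediately for 72 h, then Coulter-counted as % of control; IC50 was taken from concentration–response curves.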

P388 = test: Compound was tested for its antitumor activity to inhibit 50% of tumor cell growth in mouse leukemia P388 cell lines.; assay type: functional; details: read-out: ID50 (the source's name); method in brief: as §1
Adenosine deaminase [1] = target: T1, Adenosine deaminase (Bos taurus, UniProt P56658); test: Compound was tested for the inhibition of Adenosine deaminase from calf intestine.
T1 sequence (P56658 whole entry): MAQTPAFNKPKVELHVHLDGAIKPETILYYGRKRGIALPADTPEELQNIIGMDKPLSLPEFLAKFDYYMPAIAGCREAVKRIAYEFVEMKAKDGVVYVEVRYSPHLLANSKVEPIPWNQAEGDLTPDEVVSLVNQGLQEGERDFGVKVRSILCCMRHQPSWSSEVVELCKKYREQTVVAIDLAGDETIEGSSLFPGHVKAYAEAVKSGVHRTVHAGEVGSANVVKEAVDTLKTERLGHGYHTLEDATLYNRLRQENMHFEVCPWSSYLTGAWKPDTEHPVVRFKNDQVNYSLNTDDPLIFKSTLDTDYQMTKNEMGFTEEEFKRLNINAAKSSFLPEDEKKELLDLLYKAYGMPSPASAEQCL

Adenosine deaminase [2] = target: T1, Adenosine deaminase; test: Compound was tested for the inhibition of Adenosine deaminase from calf intestine; NA indicates not active

| Compound | IC50 (L1210) [µM] | IC50 (P388) [µM] | Ki (Adenosine deaminase [1]) [µM] | Ki (Adenosine deaminase [2]) |
| --- | --- | --- | --- | --- |
| OC[C@H]1O[C@@H](n2cnc3c(NO)ccnc32)[C@H](O)[C@@H]1O | 5.3 | 4.9 | 1.2 |  |
| OC[C@H]1O[C@@H](n2cnc3/c(=N\O)[nH]cnc32)[C@H](O)[C@@H]1O | 3.1 | 1.6 |  |  |
| OC[C@H]1O[C@@H](n2cnc3c(NO)ccnc32)C[C@@H]1O | > 100 | 67.6 | 0.27 |  |
| O=[N+]([O-])c1cc(Cl)nc2c1ncn2C1O[C@H](CO)[C@@H](O)[C@H]1O (stereo partly specified) | 0.9 | 1.5 |  | Not Active |
| Nc1ncnc2c1ncn2[C@@H]1O[C@H](CO)[C@@H](O)[C@@H]1O [VIDARABINE] | 21.7 | 16.8 |  |  |

Further lines, results first:

| IC50 (L1210) [µM] | IC50 (P388) [µM] | Ki (Adenosine deaminase [1]) [µM] | Ki (Adenosine deaminase [2]) | Compound |
| --- | --- | --- | --- | --- |
| 14.9 | 20.6 |  | Not Active | O=[N+]([O-])c1ccnc2c1ncn2[C@H]1C[C@H](O)[C@@H](CO)O1 |
| 4.8 | 4.3 |  | Not Active | Cc1ccc(C(=O)OC[C@H]2O[C@@H](n3cnc4c(NO)cc(Cl)nc43)C[C@@H]2OC(=O)c2ccc(C)cc2)cc1 |
| 4.9 | 10.4 |  | Not Active | Cc1ccc(C(=O)OC[C@H]2O[C@@H](n3cnc4c(NO)nc(Cl)nc43)C[C@@H]2OC(=O)c2ccc(C)cc2)cc1 |
| 22.5 | 16.9 | 5.3 |  | Cc1ccc(C(=O)OC[C@H]2O[C@@H](n3cnc4c(NO)ccnc43)C[C@@H]2OC(=O)c2ccc(C)cc2)cc1 |
| 94.4 | 75.5 |  | Not Active | OC[C@H]1OC(n2cnc3c(NO)nc(Cl)nc32)[C@H](O)[C@@H]1O (stereo partly specified) |
| 91 | 60 | 69 |  | OC[C@H]1OC(n2cnc3c(NO)cc(Cl)nc32)[C@H](O)[C@@H]1O (stereo partly specified) |
